Results reported in ChEMBL document CHEMBL1127432, “Synthesis, in vitro biological stability, and anti-HIV activity of 5-halo-6-alkoxy(or azido)-5,6-dihydro-3'-azido-3'-deoxythymidine diastereomers as potential prodrugs to 3'-azido-3'-deoxythymidine (AZT)” (J Med Chem, 1994).
pEC50, pIC50: −log10 of the molar value.

What was measured:
CCRF-CEM [1] = test: Inhibitory concentration (cytotoxic activity) which results in a 50% survival of […]; format: functional, cell-based; settings: Homo sapiens
Outline: (§1)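 Cytotoxicity run in the NCI AIDS screening program on CEM T4 lymphocytes alongside the anti-HIV test. IC50 = drug concentration giving 50% survival of uninfected untreated control cells. AZT control tested concurrently.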

[2] = biological target: Human immunodeficiency virus 1 (Human immunodeficiency virus 1, UniProt Q72547); test: Effective concentration (in vitro anti-HIV activity ) which produces a 50% survival of HIV-1-infected CEM cells relative to uninfected untreated controls; Inactive; format: functional, cell-based; settings: ccrf-cem
Outline: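 HIV-1-infected CEM (T4 lymphocyte) cells given small amounts of virus, allowing one complete replication cycle to cause cell killing. Read-out: protection from cytolysis (cell survival) relative to uninfected untreated controls. EC50 is the drug concentration giving 50% survival of infected cells. AZT-treated positive control run concurrently under identical conditions. Run through the NCI Developmental Therapeutics Program AIDS antiviral screen.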

[3] = Therapeutic index of IC50 to EC50; settings: read-out: TI
Outline: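 TI = IC50/EC50, both from the NCI CEM cell screen. IC50 is the drug concentration giving 50% survival of uninfected untreated controls. EC50 is the concentration giving 50% survival of HIV-1-infected cells relative to uninfected untreated controls.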

Mus musculus [4] = species: Mus musculus; test: In vitro percent of 3''-azido-3''-deoxythymidine (AZT) formed upon incubation with mouse blood for 10 min at 37 degree C; format: functional
Outline: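 Heparinized mouse blood from cardiac puncture mixed 1:1 by volume with compound (1 mg/mL stock in water). Incubated 10 min at 37 °C, quenched with ice-cold methanol, 10 min on ice, then centrifuged. Supernatant dried under N2 and redissolved in methanol; AZT quantified by HPLC-UV at 230/265 nm.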

[5] = Regeneration of the 5,6-Olefinic bond was measured as percent of 3''-azido-3''-deoxythymidine (AZT) formed upon incubation with Glutathione for 30 min at 37 degree C; format: functional
Outline: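 Compound incubated with reduced glutathione at a compound:GSH mole ratio of 1:2 (1:5 for some analogs) in phosphate buffer pH 7.4 at 37 °C, for times up to 24 h. AZT formed quantified by HPLC, UV 230 nm (dihydro compound) and 265 nm (AZT), water:methanol 7:3 eluent.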

[6] = biological target: Thymidine phosphorylase (Escherichia coli K-12) (UniProt P07650); test: In vitro percent of phosphorolysis after incubation with Escherichia coli thymidine phosphorylase for 10 min at 37 degree C; format: functional
Sequence of Thymidine phosphorylase (Escherichia coli K-12) (P07650 whole entry, looked up): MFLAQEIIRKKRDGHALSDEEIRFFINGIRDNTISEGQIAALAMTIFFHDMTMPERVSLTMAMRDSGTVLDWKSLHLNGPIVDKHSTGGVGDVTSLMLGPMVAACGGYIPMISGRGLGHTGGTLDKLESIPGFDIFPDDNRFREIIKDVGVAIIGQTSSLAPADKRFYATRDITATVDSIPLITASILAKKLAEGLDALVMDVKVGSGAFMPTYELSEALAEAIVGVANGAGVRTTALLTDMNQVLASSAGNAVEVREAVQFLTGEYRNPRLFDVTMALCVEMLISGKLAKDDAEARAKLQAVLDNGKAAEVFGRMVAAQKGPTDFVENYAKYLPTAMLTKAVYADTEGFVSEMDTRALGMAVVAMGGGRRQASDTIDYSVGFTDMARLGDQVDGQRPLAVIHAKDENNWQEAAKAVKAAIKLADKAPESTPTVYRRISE
Outline: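 E. coli thymidine phosphorylase diluted in 10 mM Tris-HCl pH 7.3 with EDTA, plus 100 mM KH2PO4 pH 7.1 (stock), prewarmed to 37 °C. Substrate added, 10 min at 37 °C, stopped with ice-cold methanol, spun. HPLC-UV at 230 nm tracked substrate loss or appearance of base. Thymidine used as control substrate; each run at least twice.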

Mus musculus [7] = species: Mus musculus; test: In vitro percent of 3''-azido-3''-deoxythymidine (AZT) formed upon incubation with mouse liver homogenate for 30 min at 37 degree C; format: functional
Outline: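 Livers of three Balb/c mice homogenized in 0.1 M Tris pH 8.2, spun at 49000g for 2 h at 4 °C; supernatant (soluble enzyme fraction) used. Compound (1 mg/mL stock) incubated with the fraction 30 min at 37 °C, mixed with equal volume methanol, centrifuged. Supernatant dried and redissolved; AZT quantified by HPLC, UV 230 and 265 nm.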

[8] = Effective concentration in vitro against HIV-1-infected CEM cells relative to uninfected untreated controls; settings: ccrf-cem
CCRF-CEM [9] = test: Inhibitory concentration (cytotoxic activity) which results in a 50% survival of […]; ND=Not determined; format: functional, cell-based; settings: Homo sapiens; outline: as §1

Row | Compound | pIC50 (CCRF-CEM [1]) | EC50 [2] | selectivity ratio [3] | AZT formation (Mus musculus [4]) [%] | AZT formation [5] [%] | Phosphorolysis [6] [%] | AZT formation (Mus musculus [7]) [%] | also measured
1 | CCO[C@H]1N(C2CC(N=[N+]=[N-])C(CO)O2)C(=O)NC(=O)[C@@]1(C)Cl (some centres not stated) | < 3.70 | Not Active | – | – | – | – | – | –
2 | CC(C)O[C@H]1N(C2CC(N=[N+]=[N-])C(CO)O2)C(=O)NC(=O)[C@]1(C)Cl (some centres not stated) | < 3.70 | Not Active | – | – | – | – | – | –
3 | CO[C@H]1N([C@H]2C[C@H](N=[N+]=[N-])[C@@H](CO)O2)C(=O)NC(=O)C1(C)Cl (some centres not stated) | < 3.05 | – | 155 | – | – | – | – | –
4 | CO[C@H]1N(C2CC(N=[N+]=[N-])C(CO)O2)C(=O)NC(=O)[C@]1(C)I (some centres not stated) | 4.73 | – | 5900 | 100 | 100 | 0 | 79 | –
5 | CCO[C@@H]1N(C2CC(N=[N+]=[N-])C(CO)O2)C(=O)NC(=O)[C@@]1(C)Br (some centres not stated) | 4.65 | – | 937 | – | 85 | 0 | – | –
6 | CCCCCCCCO[C@H]1N(C2CC(N=[N+]=[N-])C(CO)O2)C(=O)NC(=O)[C@]1(C)Br (some centres not stated) | 4.91 | – | 14 | – | – | – | – | –
7 | Cc1cn([C@H]2C[C@H](N=[N+]=[N-])[C@@H](CO)O2)c(=O)[nH]c1=O [ZIDOVUDINE] | – | – | > 10000 | – | – | 0 | – | pEC50 [8]: 8.52
8 | CCCCCCCCO[C@H]1N(C2CC(N=[N+]=[N-])C(CO)O2)C(=O)NC(=O)[C@]1(C)Cl (some centres not stated) | – | Not Active | – | – | – | – | – | pIC50 (CCRF-CEM [9]): 4.43
9 | CCO[C@H]1N(C2CC(N=[N+]=[N-])C(CO)O2)C(=O)NC(=O)[C@]1(C)Cl (some centres not stated) | – | Not Active | – | – | – | – | – | pIC50 (CCRF-CEM [9]): < 3.70
10 | CO[C@@H]1N(C2CC(N=[N+]=[N-])C(CO)O2)C(=O)NC(=O)[C@@]1(C)Cl (some centres not stated) | – | – | – | 0 | 0 | 0 | 0 | –
11 | CC(C)O[C@H]1N(C2CC(N=[N+]=[N-])C(CO)O2)C(=O)NC(=O)[C@]1(C)Br (some centres not stated) | < 3.70 | – | 35 | – | – | – | – | –
12 | Cc1cn([C@H]2C[C@H](O)[C@@H](CO)O2)c(=O)[nH]c1=O | – | – | – | – | – | 72 | – | –
13 | CO[C@@H]1N(C2CC(N=[N+]=[N-])C(CO)O2)C(=O)NC(=O)[C@@]1(C)I (some centres not stated) | 5.19 | – | 1250 | 100 | 100 | 0 | 96 | –
14 | CO[C@H]1N(C2CC(N=[N+]=[N-])C(CO)O2)C(=O)NC(=O)[C@@]1(C)Cl (some centres not stated) | – | – | – | 0 | 0 | 0 | 0 | –
15 | CO[C@H]1N(C2CC(N=[N+]=[N-])C(CO)O2)C(=O)NC(=O)[C@]1(C)Cl (some centres not stated) | – | – | – | 0 | 0 | 0 | 0 | –
16 | CCO[C@@H]1N(C2CC(N=[N+]=[N-])C(CO)O2)C(=O)NC(=O)[C@@]1(C)Cl (some centres not stated) | < 3.70 | Not Active | – | – | – | – | – | –
17 | CCCCCCCCCCCCCCCCO[C@H]1N(C2CC(N=[N+]=[N-])C(CO)O2)C(=O)NC(=O)[C@]1(C)Br (some centres not stated) | 4.96 | Not Active | – | – | – | – | – | –
18 | CCCCCCCCCCCCCCCCO[C@H]1N(C2CC(N=[N+]=[N-])C(CO)O2)C(=O)NC(=O)[C@]1(C)Cl (some centres not stated) | 4.51 | Not Active | – | – | – | – | – | –
19 | CO[C@@H]1N(C2CC(N=[N+]=[N-])C(CO)O2)C(=O)NC(=O)[C@@]1(C)Br (some centres not stated) | 4.37 | – | 152 | 88 | 77 | 0 | 44 | –
20 | CO[C@H]1N(C2CC(N=[N+]=[N-])C(CO)O2)C(=O)NC(=O)[C@]1(C)Br (some centres not stated) | 4.76 | – | 5260 | 59 | 80 | 0 | 26 | –
21 | CC1(Br)C(=O)NC(=O)N([C@H]2C[C@H](N=[N+]=[N-])[C@@H](CO)O2)C1N=[N+]=[N-] (some centres not stated) | 3.75 | – | < 1 | – | – | – | – | –
22 | CC1(Cl)C(=O)NC(=O)N([C@H]2C[C@H](N=[N+]=[N-])[C@@H](CO)O2)C1N=[N+]=[N-] (some centres not stated) | 3.46 | – | 235 | – | – | – | – | –
23 | CCO[C@H]1N(C2CC(N=[N+]=[N-])C(CO)O2)C(=O)NC(=O)[C@]1(C)Br (some centres not stated) | 4.73 | – | 2740 | – | 100 | 0 | – | –
